pEC50: −log10 of the molar value. Several values for one entry are separate records, joined by “and”; a condition that tells them apart may be missing. Equal values may be shown once.
assay: Effective concentration required for [35S]GTP-gamma-S binding towards Sphingosine 1-phosphate receptor G-protein complex expressed in HEK293T cells; assay type: functional, cell-based, Homo sapiens; conditions: hek-293t
Outline: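 Agonist-stimulated [35S]GTPγS binding was measured on individual S1P receptor–G-protein complexes overexpressed in HEK293T cells. EC50 values were taken from ligand-dependent binding, and efficacy was expressed as a percentage of the S1P maximal effect at each receptor.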

Row | pEC50 | SMILES
1 | 7.70 | CCCCCCCCc1ccc(NC(=O)[C@@H](N)[C@@H](C)OP(=O)(O)O)cc1
2 | 6.04 and 5.55 and 5.06 | CCCCCCCCc1ccc(CC[C@@H](N)CO)cc1
3 | 5.77 and 6.31 | CCCCCCCCc1ccc(NC(=O)[C@@H](N)[C@@H](C)O)cc1

Reference: ChEMBL document CHEMBL1142845, “Synthesis, stability, and implications of phosphothioate agonists of sphingosine-1-phosphate receptors” (Bioorg Med Chem Lett, 2005)
